Calls of active or inactive are those of the source. The calls are words filed in the database; no cut-off is given here.
Legend:
HCT-116 [1] = test: Induction of apoptosis in human HCT116 cells assessed as late apoptotic cells at 2.5 uM after 24 hrs by annexin V/7-ADD staining-based flow cytometry (reference value: 1.65%); type: functional
HCT-116 [2] = test: Effect on cell cycle in human HCT116 cells assessed as inhibition of cyclin E1 expression at 1 to 10 uM after 24 hrs by Western blot method; type: functional, cell-based
Summary of the method: (§1)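 CRC cells treated at indicated doses for 24 h. Whole-cell lysates made in RIPA buffer with protease and phosphatase inhibitors and cleared at 15,000 rpm for 10 min. Resolved on 4-12% gels, transferred to PVDF, probed for cell-cycle proteins, detected by ECL. Membranes stripped for sequential probing.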

HT-29 = test: Antiproliferative activity against human HT-29 cells assessed as reduction in cell viability after 24 hrs by MTT assay; type: functional, cell-based; conditions: HT-29, 24 h
Summary of the method: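 3000 cells/well incubated in triplicate with serial concentrations of compound for 24, 48 or 72 h at 37 °C. MTT (5.0 mg/mL solution) added 3 h before the end. Formazan dissolved in DMSO, absorbance read at 570 and 630 nm. Viability normalised to vehicle control. IC50 from non-linear regression (variable slope), mean ± SD of triplicates.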

HCT-116 [3] = test: Induction of cell cycle arrest in human HCT116 cells assessed as accumulation at S phase at 5 uM after 24 hrs by propidium iodide staining-based flow cytometry (reference value: 48%); type: functional
HCT-116 [4] = test: Induction of apoptosis in human HCT116 cells assessed as dead cells at 5 uM after 24 hrs by 7-ADD and caspase 3/7 activity-based flow cytometry (reference value: 3.25%); type: functional
UACC-903 = test: Potency index, ratio IC50 of selecoxib-1-GSH to IC50 of compound for human UACC-903 cells after 48 and 72 hrs; type: functional
HCT-116 [5] = test: Effect on cell cycle in human HCT116 cells assessed as inhibition of cyclin B1 expression at 1 to 10 uM after 24 hrs by Western blot method; type: functional, cell-based; summary of the method: as §1

CC(=O)Oc1ccccc1C(=O)NCC[Se]C#N
Activity (HCT-116 [1]): 8.3% | inhibition (HCT-116 [2]): Active | IC50 (HT-29): 3.4 µM | Activity (HCT-116 [3]): 13% | Activity (HCT-116 [4]): 2.65% | Ratio IC50 (UACC-903): >=5 | inhibition (HCT-116 [5]): Active
